Several values for one entry are separate records, joined by “and”; a condition that tells them apart may be missing. Identical values can stand only once.
Legend:
Rattus norvegicus [1] = test: The compound tested for toxicity in kidney against male rat after intraperitoneal administration of 1.0 mmol/kg; assay type: organism-based; settings: in vivo, ip
Outline: (§1)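 Young adult male Sprague-Dawley rats dosed intraperitoneally at 1.0 or 2.0 mmol/kg in aqueous solution. Animals were kept in metabolic cages with food and water ad libitum, and urine was collected over 48 h. Liver and kidney were examined histologically at 48 h. Liver was graded as vacuolation (1+) or centrilobular necrosis (2+, 3+, 4+); kidney was graded as deep cortical tubular necrosis.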

Rattus norvegicus [2] = organism: Rattus norvegicus; test: Percent total excretion of acetaminophen cysteine conjugate; assay type: functional
Outline: (§2)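 Urine was collected for 48 h from dosed rats or mice kept in metabolic cages. It was filtered (0.5 μm) and separated by reverse-phase HPLC at 2 mL/min, starting in phosphate-buffered solvent at pH 7.2. After a 4 min delay, methanol was raised linearly to 50% over 18 min. Detection was at 254 and 280 nm. Each metabolite was quantified from peak area using response factors from standards and expressed as % of total excreted metabolites.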

Mus musculus [3] = test: The compound tested for toxicity in kidney against male mouse after intraperitoneal administration of 2.0 mmol/kg; assay type: organism-based; settings: in vivo, ip
Outline: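 Young adult male Swiss mice given a single intraperitoneal dose of 2.0 mmol/kg in aqueous solution. Animals were held in metabolic cages with standard feed and water ad libitum, and urine was collected for 48 h. At 48 h, liver and kidneys were taken for histology. Liver was scored as vacuolation (1+) or centrilobular necrosis (2+ to 4+); kidney was scored as deep cortical tubular necrosis.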

[4] = (§3) Percent total excretion of 3-(thiomethyl)acetaminophen sulfate; assay type: ADME; outline: as §2
[5] = (§4) Percent total excretion of acetaminophen; assay type: ADME; outline: as §2
Rattus norvegicus [6] = organism: Rattus norvegicus; test: as §3; assay type: functional; outline: as §2
Rattus norvegicus [7] = organism: Rattus norvegicus; test: (§5) Percent total excretion of acetaminophen-mercapturic acid; assay type: functional; outline: as §2
Rattus norvegicus [8] = organism: Rattus norvegicus; test: (§6) Percent total excretion of acetaminophen glucuronide; assay type: functional; outline: as §2
Rattus norvegicus [9] = organism: Rattus norvegicus; test: Percent total excretion of acetaminophen sulfate; assay type: functional; outline: as §2
Rattus norvegicus [10] = test: The compound tested for toxicity in kidney against male rat after intraperitoneal administration of 2.0 mmol/kg; Positive; assay type: organism-based; settings: in vivo, ip; outline: as §1
[11] = (§7) Percent total excretion of 3-(thiomethyl)acetaminophen glucuronide; assay type: ADME; outline: as §2
[12] = (§8) Percent total excretion of N-methoxyacetaminophen sulfate; assay type: ADME; outline: as §2
Rattus norvegicus [13] = organism: Rattus norvegicus; test: as §4; assay type: functional; outline: as §2
Rattus norvegicus [14] = organism: Rattus norvegicus; test: (§9) Percent total excretion of 3-methoxyacetaminophen glucuronide; assay type: functional; outline: as §2
[15] = as §5; assay type: ADME; outline: as §2
[16] = as §6; assay type: ADME; outline: as §2
Rattus norvegicus [17] = organism: Rattus norvegicus; test: as §8; assay type: functional; outline: as §2
[18] = (§10) Percent total excretion of N-methoxyacetaminophen glucuronide; assay type: ADME; outline: as §2
Rattus norvegicus [19] = organism: Rattus norvegicus; test: as §10; assay type: functional; outline: as §2
[20] = as §9; assay type: ADME; outline: as §2
Rattus norvegicus [21] = test: (§11) Percent dose excreted in 0-48 hours administered ip to male rat; assay type: ADME, organism-based; settings: in vivo
Outline: (§12)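 Young adult male Sprague-Dawley rats were dosed i.p. with N-hydroxyacetaminophen in aqueous solution at 1.0 and 2.0 mmol/kg. Animals were held in metabolic cages with standard feed and water ad libitum, and urine was collected over 48 h. Quantitation was by gradient HPLC, using response factors from standard solutions.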

Mus musculus [22] = test: The compound tested for toxicity in liver against male mouse after intraperitoneal administration of 2.0 mmol/kg; settings: in vivo, ip
Rattus norvegicus [23] = test: as §11; assay type: functional; outline: as §12
Rattus norvegicus [24] = test: The compound tested for toxicity in liver against male rat after intraperitoneal administration of 2.0 mmol/kg; assay type: organism-based; settings: in vivo, ip; outline: as §1
Rattus norvegicus [25] = test: The compound tested for toxicity in liver against male rat after intraperitoneal administration of 1.0 mmol/kg; assay type: organism-based; settings: in vivo, ip; outline: as §1
Rattus norvegicus [26] = organism: Rattus norvegicus; test: as §7; assay type: functional; outline: as §2
Mus musculus [27] = test: Percent dose excreted in 0-48 hours administered ip to male mouse; assay type: ADME, organism-based; settings: in vivo
Outline: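 Young adult male Swiss mice, previously housed on pine wood-chip bedding, received N-hydroxyacetaminophen in aqueous solution i.p. at 2.0 mmol/kg. They were then kept in metabolic cages with standard feed and water ad libitum. Urine was collected for 48 h and analysed by gradient reverse-phase HPLC, with peak areas calibrated against standard solutions.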

Mus musculus [28] = test: The compound tested for toxicity in liver against female mouse after intragastric administration of 10 mmol/kg; signifies centrilobular necrosis of liver; assay type: organism-based; settings: in vivo, po
Outline: (§13)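 Young adult female Swiss mice, previously housed on pine wood-chip bedding. The sodium salt was given in aqueous solution at 2.0 mmol/kg intravenously or 10 mmol/kg intragastrically. Animals were housed in metabolic cages with feed and water ad libitum for 48 h, with urine collected throughout. At 48 h, liver and kidneys were assessed histologically. Liver was graded as vacuolation (1+) or centrilobular necrosis (2+ to 4+); kidney was graded as deep cortical tubular necrosis.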

[29] = Percent of total excretion of acetaminophen glucuronide; assay type: ADME; outline: as §2
[30] = Percent of total excretion of acetaminophen cysteine conjugate; assay type: ADME; outline: as §2
[31] = Percent of total excretion of N-methoxyacetaminophen glucuronide; assay type: ADME; outline: as §2
Mus musculus [32] = test: The compound tested for toxicity in kidney against female mouse after intravenous administration of 2.0 mmol/kg; Normal; assay type: organism-based; settings: in vivo; outline: as §13
[33] = Percent of total excretion of 3-methoxyacetaminophen glucuronide; assay type: ADME; outline: as §2
[34] = Percent of total excretion of acetaminophen sulfate; assay type: ADME
Outline: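 Rats (male Sprague-Dawley, 1.0 or 2.0 mmol/kg ip) and Swiss mice (males 2.0 mmol/kg ip; females 2.0 mmol/kg iv or 10 mmol/kg intragastric) dosed in aqueous solution. Urine was collected over 0–48 h in metabolic cages. Filtered urine went through gradient HPLC (pH 7.2 buffer, 0→50% methanol; 254/280 nm), quantified against standard peak-area response factors. Values are % of total excreted metabolites.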

Mus musculus [35] = test: The compound tested for toxicity in kidney against female mouse after intragastric administration of 10.0 mmol/kg; Normal; settings: in vivo
[36] = Percent of total excretion of acetaminophen; assay type: ADME; outline: as §2
[37] = Percent of total excretion of 3-(thiomethyl)acetaminophen glucuronide; assay type: ADME; outline: as §2
[38] = Percent of total excretion of 3-(thiomethyl)acetaminophen sulfate; assay type: ADME; outline: as §2
[39] = Percent of total excretion of N-methoxyacetaminophen sulfate; assay type: ADME; outline: as §2
[40] = Percent of total excretion of acetaminophen-mercapturic acid; assay type: ADME; outline: as §2
Mus musculus [41] = test: The compound tested for toxicity in liver against female mouse after intravenous administration of 2.0 mmol/kg; signifies centrilobular necrosis of liver; assay type: organism-based; settings: in vivo; outline: as §13
[42] = Percent of total excretion of N-hydroxyacetaminophen sulfate; assay type: ADME; outline: as §2
[43] = Percent of total excretion of N-hydroxyacetaminophen glucuronide; assay type: ADME; outline: as §2

## CC(=O)N(O)c1ccc(O)cc1
Rattus norvegicus [1]
  Toxicity: 0
Rattus norvegicus [2]
  Total excretion: 0%
Mus musculus [3]
  Toxicity: 0
[4]
  Total excretion: 9% and 15.9%
[5]
  Total excretion: 5% and 4.5%
Rattus norvegicus [6]
  Total excretion: 5.1%
Rattus norvegicus [7]
  Total excretion: 14.5%
Rattus norvegicus [8]
  Total excretion: 10.8%
Rattus norvegicus [9]
  Total excretion: 51.3%
Rattus norvegicus [10]
  Toxicity: Positive
[11]
  Total excretion: 2% and 4.1%
[12]
  Total excretion: 2.7% and 3%
Rattus norvegicus [13]
  Total excretion: 7%
Rattus norvegicus [14]
  Total excretion: 0%
[15]
  Total excretion: 13.2% and 6.1%
[16]
  Total excretion: 18% and 25.9%
Rattus norvegicus [17]
  Total excretion: 8.1%
[18]
  Total excretion: 2.3% and 3.4%
Rattus norvegicus [19]
  Total excretion: 1.5%
[20]
  Total excretion: 0%
Rattus norvegicus [21]
  Dose: 55%
Mus musculus [22]
  Toxicity: 2
Rattus norvegicus [23]
  Dose: 70.9%
Rattus norvegicus [24]
  Toxicity: 0
Rattus norvegicus [25]
  Toxicity: 0
Rattus norvegicus [26]
  Total excretion: 1.9%
Mus musculus [27]
  Dose: 41.5%

## CC(=O)Nc1ccc(O)cc1 [ACETAMINOPHEN]
Mus musculus [28]
  Toxicity: 3
[29]
  Total excretion: 64% and 58.4%
[30]
  Total excretion: 2.9% and 10.4%
[31]
  Total excretion: 0%
Mus musculus [32]
  Toxicity: 0
[33]
  Total excretion: 0%
[34]
  Total excretion: 13.8% and 13.3%
Mus musculus [35]
  Toxicity: 0
[36]
  Total excretion: 11.9% and 12.1%
[37]
  Total excretion: 0.7% and 0.6%
[38]
  Total excretion: 3.3% and 1.5%
[39]
  Total excretion: 0%
[40]
  Total excretion: 3.5% and 3.8%
Mus musculus [41]
  Toxicity: 2
[42]
  Total excretion: 0%
[43]
  Total excretion: 0%

Source: ChEMBL document CHEMBL1121686 (J Med Chem, 1981)
